Measurements gathered from unrelated publications.
Each line is one published result; the experiments were not run side by side.

| Structure (SMILES) | cell line | effect on | action | method | time | notes | IC50 [µM] |
| --- | --- | --- | --- | --- | --- | --- | --- |
| COc1ccc(NC(=O)C2=C(C)NC(C)=C(C(=O)Nc3ccc(OC)cc3OC)C2c2cccc(Cl)c2)c(OC)c1 | Vero | cell growth or viability |  | MTT |  |  | 67.5 |
| C=C(F)C(=O)N1CCN(c2nc(OC[C@@H]3CCCN3C)nc3c2CCN(c2cccc4cccc(Cl)c24)C3)C[C@@H]1CC#N | Lu-65 | cell growth or viability |  | ATP luminescence |  | 3D culture | 0.00188 |
| CC(C)Oc1ccc(S(=O)(=O)c2ccc(Oc3cc(OCC(N)=O)c(C(=O)C(Cl)Cl)cc3[N+](=O)[O-])cc2)cc1 | NCI-H1299 | cell growth or viability |  | MTT | 72 h |  | 0.31 |
| COc1ccc(NC(=O)C2=C(C)NC(C)=C(C(=O)Nc3ccc(OC)cc3OC)C2c2ccccc2)c(OC)c1 | Vero | cell growth or viability |  | MTT |  |  | 86.5 |
| COc1cc(NC(=O)c2ccccn2)ccc1S(N)(=O)=O | RAW264.7 | cell growth or viability |  | MTT | 48 h |  | > 100 |
| CC(C)c1ccccc1[C@@H]1CCCN1C1CC2(CCN(c3ccc(C(=O)NS(=O)(=O)c4ccc(NC[C@H]5CC[C@](C)(O)CC5)c([N+](=O)[O-])c4)c(Oc4cnc5[nH]ccc5c4)c3)CC2)C1 | Maver1 | cell growth or viability |  | ATP luminescence | 48 h |  | 0.00096 |
| COc1cc2c(NC3CCN(CCCC(=O)NCCCCCCCCCCCC(=O)N[C@H](C(=O)N4C[C@H](O)C[C@H]4C(=O)NCc4ccc(-c5scnc5C)cc4)C(C)(C)C)CC3)nc(N3CCC(F)(F)CC3)nc2cc1OCCCN1CCCC1 | 22Rv1 | cell growth or viability |  | CCK-8 | 7 days |  | 4.1 |
| COc1ccc(NC(=O)C2=C(C)NC(C)=C(C(=O)Nc3cc(OC)c(Cl)cc3OC)C2c2cccc(Cl)c2)c(OC)c1 (centres unmarked) | Vero | cell growth or viability |  | MTT |  |  | 49.6 |
| COc1cc2c3c(n(CCCN4CCOCC4)c(=O)c2cc1OC)-c1nc2c(cc1C3=O)OCO2 | HL-60 | cell growth or viability |  | MTS | 72 h |  | > 2 |
| COc1cc(NC(=O)c2ccc(C#N)cc2)ccc1S(N)(=O)=O | RAW264.7 | cell growth or viability |  | MTT | 48 h |  | > 100 |
| C#CCOc1ccc(/C=C/c2cc(OC)cc(OC)c2-c2cnnn2C(=O)NCCc2ccccc2)cc1 | RAW264.7 | NO release | inhibitor | Griess | 24 h | LPS-stimulated | 11.7 |
| COc1cc2c3c(n(CCCNCCO)c(=O)c2cc1OC)-c1nc2c(cc1C3=O)OCO2 | HL-60 | cell growth or viability |  | MTS | 72 h |  | 0.29 |
| COc1cc(NC(=O)c2ccccc2[N+](=O)[O-])ccc1S(N)(=O)=O | RAW264.7 | cell growth or viability |  | MTT | 48 h |  | > 100 |
| Cc1ccc(-c2cc(C(F)(F)F)nn2-c2ccc(S(N)(=O)=O)cc2)cc1 | RAW264.7 | NO release | inhibitor | Griess | 24 h | LPS-stimulated | > 20 |
| CCNCCCn1c2c(c3cc(OC)c(OC)cc3c1=O)C(=O)c1cc3c(nc1-2)OCO3 | HL-60 | cell growth or viability |  | MTS | 72 h |  | 0.27 |
| CC1(C)CCC(CN2CCN(c3ccc(C(=O)NS(=O)(=O)c4ccc(NCC5CCOCC5)c([N+](=O)[O-])c4)c(Oc4cnc5[nH]ccc5c4)c3)CC2)=C(c2ccc(Cl)cc2)C1 | HL-60 | cell growth or viability |  | ATP luminescence | 48 h |  | 3.04 |
| C#CCOc1ccc(/C=C/c2cc(OC)cc(OC)c2-c2cnnn2C(=O)NCC)cc1 | RAW264.7 | NO release | inhibitor | Griess | 24 h | LPS-stimulated | 10.6 |
